Test results published in ChEMBL document CHEMBL1123625, “Synthesis and antitumor activity of tropolone derivatives. 6. Structure-activity relationships of antitumor-active tropolone and 8-hydroxyquinoline derivatives” (J Med Chem, 1987).
≈ marks a conversion by molar mass, not a printed value. Calls of active or inactive are those of the source. The rule behind the calls is not given here.

Experiments:
Mus musculus [1] = experiment: Antitumor activity against leukemia P388 cell line in mice was determined at 50 mg/kg intraperitoneal dose; type: functional
Method in brief: (§1)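 Mice bearing leukemia P388, dosed intraperitoneally; activity read out as % T/C.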

Mus musculus [2] = experiment: Antitumor activity against leukemia P388 cell line in mice was determined at 25 mg/kg intraperitoneal dose; type: functional; method in brief: as §1
[3] = Antitumor activity was determined by the ability to inhibit KB cell growth; type: functional, cell-based; settings: Homo sapiens
Method in brief: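 KB cell growth inhibition, reported as IC50 in μg/mL.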

Mus musculus [4] = experiment: Antitumor activity against leukemia P388 cell line in mice was determined at 12.5 mg/kg intraperitoneal dose; type: functional; method in brief: as §1
Mus musculus [5] = experiment: Antitumor activity against leukemia P388 cell line in mice was determined at 400 mg/kg intraperitoneal dose; IA means inactive; type: functional, organism-based; set-up: dose 400 mg/kg; method in brief: as §1
Mus musculus [6] = experiment: Antitumor activity against leukemia P388 cell line in mice was determined at 100 mg/kg intraperitoneal dose; type: functional; method in brief: as §1
Mus musculus [7] = experiment: Antitumor activity against leukemia P388 cell line in mice was determined at 10 mg/kg intraperitoneal dose; type: functional; method in brief: as §1
Mus musculus [8] = experiment: Antitumor activity against leukemia P388 cell line in mice was determined at 3.1 mg/kg intraperitoneal dose; type: functional; method in brief: as §1
Mus musculus [9] = experiment: Antitumor activity against leukemia P388 cell line in mice was determined at 6.3 mg/kg intraperitoneal dose; type: functional; method in brief: as §1
Mus musculus [10] = experiment: Antitumor activity against leukemia P388 cell line in mice was determined at 40 mg/kg intraperitoneal dose; type: functional; method in brief: as §1
Mus musculus [11] = experiment: Antitumor activity against leukemia P388 cell line in mice was determined at 20 mg/kg intraperitoneal dose; type: functional; method in brief: as §1
Mus musculus [12] = experiment: Antitumor activity against leukemia P388 cell line in mice was determined at 400 mg/kg intraperitoneal dose; type: functional; method in brief: as §1
Mus musculus [13] = experiment: Antitumor activity against leukemia P388 cell line in mice was determined at 2.5 mg/kg intraperitoneal dose; type: functional; method in brief: as §1

Work on `COc1ccc(C(c2ccc3cccnc3c2O)c2oc(CO)cc(=O)c2O)cc1` (centres undefined) yielded a T/C (Mus musculus [1]) of 135%, a T/C (Mus musculus [2]) of 138% and an IC50 [3] of under 0.3 µg/mL. It also gave a T/C (Mus musculus [4]) of 120%.

With `COc1ccc(C(c2c(O)ccc3ncccc23)c2c(O)ccc3ncccc23)cc1` the T/C (Mus musculus [5]) was “inactive” and the IC50 [3] was 17 µg/mL (≈ 41.6 µM).

Compound `CC(C)c1ccc(C2OCCc3ccccc32)c(O)c(=O)c1` (centres undefined) has a T/C (Mus musculus [6]) of 112%.

For `COc1ccc(C(c2ccc(C(C)C)cc(=O)c2O)c2ccc(C(C)C)cc(=O)c2O)cc1`, the T/C (Mus musculus [7]) was 170% and the IC50 [3] was under 0.3 µg/mL.

Work on `COc1ccc(C(c2ccc3cccnc3c2O)c2ccc3cccnc3c2O)cc1` yielded a T/C (Mus musculus [8]) of 111%, an IC50 [3] of under 0.3 µg/mL and a T/C (Mus musculus [4]) of 164%. It also gave a T/C (Mus musculus [9]) of 128%.

`Oc1c(C(c2ccco2)c2ccc3cccnc3c2O)ccc2cccnc12` showed a T/C (Mus musculus [7]) of 113%, a T/C (Mus musculus [10]) of 138% and an IC50 [3] of under 0.3 µg/mL. For the same compound, the T/C (Mus musculus [11]) was 120%.

For `Oc1c(C2OCCc3ccccc32)ccc2cccnc12` (centres undefined), the T/C (Mus musculus [5]) was “inactive” and the IC50 [3] was 1.3 µg/mL (≈ 4.69 µM).

For `CCOC(c1ccccc1)c1ccc(C(C)C)cc(=O)c1O` (centres undefined), the T/C (Mus musculus [5]) was “inactive” and the IC50 [3] was under 0.3 µg/mL.

For `CCOC(c1ccc(OC)cc1)c1ccc2cccnc2c1O` (centres undefined), the T/C (Mus musculus [12]) was 129%, the T/C (Mus musculus [6]) was 112% and the IC50 [3] was 0.8 µg/mL (≈ 2.59 µM).

In the case of `CCOC(c1ccc(OC)cc1)c1c(O)ccc2ncccc12` (centres undefined), the T/C (Mus musculus [5]) is reported as “inactive” and the IC50 [3] is reported as 44 µg/mL (≈ 142 µM).

`COc1ccc(C(c2ccc(C(C)C)cc(=O)c2O)c2oc(CO)cc(=O)c2O)cc1` (centres undefined) showed a T/C (Mus musculus [1]) of 152%, a T/C (Mus musculus [2]) of 146% and an IC50 [3] of 0.5 µg/mL (≈ 1.18 µM). For the same compound, the T/C (Mus musculus [4]) was 128%.

With `Oc1c(C(c2cccs2)c2ccc3cccnc3c2O)ccc2cccnc12` the T/C (Mus musculus [7]) was 125%, the T/C (Mus musculus [13]) was 108% and the IC50 [3] was under 0.3 µg/mL. For the same compound, the T/C (Mus musculus [11]) was 136%.
